Compounds with a hit are over-represented: about 1.8% of the library has one in this group of screens.
HKDC1 inh = blocks human hexokinase HKDC1 activity | inhibition, % at 20 µM | 0.16% of 340,000 active | Q2TB90 | recombinant HKDC1, G6PDH/diaphorase resazurin coupled fluorescence;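 active means inhibition above about 35% when tested at 20 µM, limit read from the data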;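 further: plate controls were DMSO wells with enzyme for no effect and DMSO wells lacking enzyme for full effect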
Target sequence (Q2TB90 whole entry, looked up): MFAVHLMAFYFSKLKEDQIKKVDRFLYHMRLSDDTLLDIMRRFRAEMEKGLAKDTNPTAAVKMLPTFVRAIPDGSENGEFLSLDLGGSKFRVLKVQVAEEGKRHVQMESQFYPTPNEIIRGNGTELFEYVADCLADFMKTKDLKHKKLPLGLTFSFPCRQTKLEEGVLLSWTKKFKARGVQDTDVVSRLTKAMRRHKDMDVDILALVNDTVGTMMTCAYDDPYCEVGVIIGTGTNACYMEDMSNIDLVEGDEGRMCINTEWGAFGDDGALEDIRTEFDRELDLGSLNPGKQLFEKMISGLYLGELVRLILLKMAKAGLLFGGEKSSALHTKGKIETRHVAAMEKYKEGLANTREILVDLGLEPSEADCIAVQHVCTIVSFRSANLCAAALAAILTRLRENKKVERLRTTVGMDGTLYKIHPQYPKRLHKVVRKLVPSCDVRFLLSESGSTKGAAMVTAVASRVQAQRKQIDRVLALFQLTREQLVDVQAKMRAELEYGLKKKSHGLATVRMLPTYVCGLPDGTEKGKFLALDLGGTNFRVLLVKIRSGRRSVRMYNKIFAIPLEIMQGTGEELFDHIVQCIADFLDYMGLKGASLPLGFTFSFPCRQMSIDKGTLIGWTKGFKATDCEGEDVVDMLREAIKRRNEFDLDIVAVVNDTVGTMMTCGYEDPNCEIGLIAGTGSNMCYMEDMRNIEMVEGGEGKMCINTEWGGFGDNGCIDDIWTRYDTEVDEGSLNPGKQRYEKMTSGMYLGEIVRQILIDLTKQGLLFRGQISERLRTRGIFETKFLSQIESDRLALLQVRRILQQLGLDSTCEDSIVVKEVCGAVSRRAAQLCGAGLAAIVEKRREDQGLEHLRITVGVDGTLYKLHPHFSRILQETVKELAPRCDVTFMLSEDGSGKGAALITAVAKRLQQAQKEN
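Material: recombinant HKDC1 hexokinase; Amount: HKDC1 at 5 µg/mL; Medium: Tris pH 8.0 buffer with MgCl2, Tween-20, BSA, BME; Schedule: 90 min reaction incubation at room temperature, dark; Technique: coupled resazurin fluorescence, excitation 525 nm, emission 613 nm.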
LMPTP block = blocks human LMPTP phosphatase | inhibition, % at 20 µM | P24666 | 0.22% of 360,000 active | recombinant LMPTP-A, OMFP fluorogenic substrate, fluorescence intensity;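 active means compounds that cut the enzyme signal by at least half of the control window in the single-dose screen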;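 further: plate controls were DMSO wells with enzyme plus substrate for no effect and substrate without enzyme for full effect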
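Assay system: LMPTP-A phosphatase enzyme | Input: 0.625 nM enzyme | Also added: Fluorogenic phosphatase substrate OMFP at 400 µM final | Compound dosing: One test concentration per compound, 20 µM, with 3% DMSO overall | Schedule: 50 min enzyme reaction at room temperature, protected from light | Signal: Fluorescence intensity | Benchmarks: no-enzyme and uninhibited controls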
Scp1 inh = blocks human Scp-1 phosphatase activity | inhibition, % at 20 µM | 0.88% of 340,000 active | Q9GZU7 | Recombinant Scp1, phosphopeptide, malachite green phosphate absorbance | AID 493091;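 active means inhibition above about 50% at 20 µM, limit read from the data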;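 further: plate controls were DMSO wells with enzyme for no effect and wells lacking enzyme for full effect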
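Assay system: SCP-1 catalytic fragment, aa 76-261 | Buffer or medium: Tris acetate buffer pH 5.5 with MgCl2 and Tween-20 | Compound: One concentration, 20 µM, with 1.0% DMSO | Also added: Phospho 17-mer peptide substrate | Signal: Absorbance at 630 nm | Incubation: 45 min enzyme reaction at room temperature | Measure: % inhibition of SCP-1 phosphate liberation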
DNMT1 inh = inhibitors of human DNMT1 | inhibition (reported as % activation of signal), % at 10 µM | P26358 | 0.83% of 360,000 active | DNMT1 molecular beacon, Hinp1I cleavage, fluorescence | AID 588458; in the data active means inhibition above about 50%
STEP block = blocks human striatal-enriched tyrosine phosphatase; recombinant STEP, OMFP fluorogenic substrate, fluorescence; inhibition, % at 20 µM; 0.25% of 360,000 active; AID 588621;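 active means inhibition at 20 µM, scaled per plate between control wells, above about 37%, limit read from the data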;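 further: 0% = DMSO with enzyme and substrate and 100% = substrate only without enzyme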
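System: isolated STEP enzyme; schedule: 20 min enzyme reaction at room temperature, protected from light; medium: Bis-Tris buffer pH 6.0, 2.5 mM DTT, 0.005% Tween 20; signal: fluorescence, 480/540 nm; dosing: single compound dose of 20 µM, 1% DMSO final; also added: OMFP substrate, 25 µM final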
SUMO1-SIM PPI = modulators of human SUMO1-mediated protein-protein interactions; P63165; SUMO1 binding to a labelled peptide, TR-FRET, 1 h; inhibition, % at 20 µM; 0.33% of 360,000 active; in the data active means inhibition above about 37%
Scp1 confirm = confirmation of human Scp-1 phosphatase inhibitors; recombinant SCP-1 catalytic domain, phosphate release, malachite green absorbance; inhibition, % at 20 µM; AID 540281; 61% of 2,500 active; shares compounds with Scp1 inh;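 further: plate controls were DMSO with enzyme for no effect and buffer wells lacking enzyme for full effect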
Scp-1 MG ctr = interferes with malachite green readout, flagging false Scp-1 hits; shares compounds with Scp1 inh; Colorimetric interference counterscreen, malachite green absorbance 630 nm; apparent inhibition (interference), % at 20 µM; 2,500 tested, under 10 active; AID 540313;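 further: compounds added after enzyme reaction finished so only phosphate colour detection is probed; plate controls were DMSO wells with completed Scp-1 reaction for no effect and substrate wells lacking enzyme for full effect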
Scp-1 Tm shift = validation of human Scp-1 inhibitors by thermal shift binding; thermal shift relative to vanadate control, % at 40 µM; Recombinant SCP1, Sypro Orange thermal shift Tm; shares compounds with Scp1 inh; AID 540329; 25% of 1,500 active;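 active means substances whose mean melting-temperature shift, as a percentage of the reference inhibitor's shift, reaches about 5.3%, limit read from the data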;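 further: 0% = Tm of DMSO wells and 100% = Tm with sodium orthovanadate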
DNMT1 interf DR = beacon fluorescence artifact, dose response counter-screen; molecular beacon fluorescence, spectral interference counter-screen; AID 602382; IC50, µM; 200 tested, under 10 active; shares compounds with DNMT1 inh; call rule not given here
DNMT1 confirm = DNMT1 inhibition confirmation, single concentration; inhibition, % at 10 µM; DNMT1 molecular beacon HinP1I cleavage, fluorescence; AID 602385; shares compounds with DNMT1 inh; 8% of 2,300 active;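 active means average inhibition of at least 30% in the single-concentration confirmation test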
DNMT1 interf = beacon fluorescence artifact counter-screen | shares compounds with DNMT1 inh | DNMT1 molecular beacon spectral interference counterscreen, fluorescence 485/520 | activation (fluorescence interference), % at 10 µM | 1% of 2,300 active | AID 602387;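 active means activation of at least 30% at 10 µM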;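 further: DNMT1 catalytic domain with a HinP1I cleavage step and a FAM/dabcyl DNA beacon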
An asterisk follows results filed as active; . = no result given.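 How the source made its calls, unless noted: active means inhibition of at least 30% at 20 µM; inactive means the rest.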

SMILES	HKDC1 inh	LMPTP block	Scp1 inh	DNMT1 inh	STEP block	SUMO1-SIM PPI	Scp1 confirm	Scp-1 MG ctr	Scp-1 Tm shift	DNMT1 confirm	DNMT1 interf	others
Cc1ccc(N=Nc2ccc(O)c(/C=N\NC(=O)c3ccc(N)cc3)c2)cc1C	-2	41	95*	81*	38	2	74*	-11	-1	1	1
COc1ccc(NC(=O)CSc2nc3ccccc3nc2N2CCCC2)c(OC)c1	3	2	-1	-2	-1	3	.	.	.	.	.
CC(O)(c1cccnc1)c1nc(-c2cccc3cccnc23)cs1 (stereo not drawn)	.	1	.	21	2	-21	.	.	.	.	.
CCOC1=C2[C@@H](CN(S(=O)(=O)c3ccc(C)cc3)[C@H]2c2ccccc2Cl)[C@H]2C(=O)N(Cc3ccccc3)C(=O)[C@H]2C1	.	1	.	-18	3	2	.	.	.	.	.
COc1ccc(Cl)cc1NC(=O)CCNC(=O)Cn1ccc2ccccc2c1=O	-4	0	-5	1	-2	7	.	.	.	.	.
Cc1ccc(NC(=O)CN2C(=O)N/C(=C/c3cc(C)n(-c4ccc(C(=O)O)cc4)c3C)C2=O)cc1	-6	1	63*	67*	10	-3	54*	-23	3	29	5
CC(C)c1ccc(OCCCCN2CCCCC2)cc1	5	-2	3	1	-2	-4	.	.	.	.	.
CCOc1ccc(Cl)cc1S(=O)(=O)NCc1cccnc1	-3	-1	-7	1	3	2	.	.	.	.	.
O=c1c2c(nc3cc(-c4ccccc4Cl)[nH]n13)CCS2	8	33	64*	77*	5	12	12	-9	.	1	2
O=C(NC1=NCCS1)C1CCN(S(=O)(=O)c2cc([N+](=O)[O-])ccc2Cl)CC1	8	18	91*	76*	2	-21	77*	-5	11*	2	-2
CC(=O)Nc1ccc2c(COC(=O)CC3Sc4ccccc4NC3=O)cc(=O)oc2c1 (stereo not drawn)	2	14	57*	60*	12	2	70*	-10	4	10	3
CCCCC(NC(=O)CCc1c(C)c2cc3c4c(oc3c(C)c2oc1=O)CCCC4)C(=O)O (stereo not drawn)	1	0	6	1	4	17	.	.	.	.	.
O=C(O)C1CC(c2ccc(F)cc2)=NO1 (stereo not drawn)	3	-2	52*	86*	0	5	34*	-17	-5	13	4
Cc1ccc(S(=O)(=O)N2CCOCC2)cc1NC(=O)CSc1nnc2cc(C)c3ccccc3n12	20	0	-2	-7	3	3	.	.	.	.	.
O=C(COC(=O)c1cc(-c2cccs2)nc2ccccc12)NCc1ccco1	2	5	56*	51*	-2	5	56*	-11	7.0*	17	4
CCOC(=O)CN1C(=O)S/C(=C\c2ccc(-c3ccc(C(=O)O)c(Cl)c3)o2)C1=O	8	12	90*	65*	90*	14	59*	-15	12*	3	0
O=c1c2ccccc2nc2sc(Nc3ccc(F)cc3)nn12	-4	4	92*	50	37	-61	74*	-17	-10	2	-1
Cc1ccc2nc(/C(C#N)=C\c3ccc(Oc4ccc(C(F)(F)F)cc4[N+](=O)[O-])cc3)[nH]c2c1	16	13	97*	81*	12	-5	87*	2	5.6*	1	-2
Nc1c(NC=O)c(=O)n(Cc2ccccc2)c(=O)n1Cc1ccccc1	-2	0	-9	1	-1	-1	.	.	.	.	.
Cc1ccccc1NC(=O)Cn1c(O)c(N=NC(=O)c2ccccc2O)c2ccccc21	4	46	94*	91*	48*	-2	77*	-13	-3	15	-6
CC(=O)Nc1ccc(SCc2csc(C)n2)cc1	-2	1	-5	-7	1	4	.	.	.	.	.
COc1ccc(NC(=S)NNc2ccc(S(=O)(=O)Nc3ccccc3C(=O)O)cc2[N+](=O)[O-])cc1	-2	1	4	-7	-1	3	.	.	.	.	.
Cc1cc(C)nc(SCC(=O)OCC(=O)Nc2ccccc2)n1	-6	-1	-4	15	1	4	.	.	.	.	.
Cc1c2cnn(CC(=O)Nc3c(F)c(F)cc(F)c3F)c(=O)c2c(C)n1Cc1ccccc1F	6	15	69*	91*	5	16	77*	-6	7.2*	24	-4	DNMT1 interf DR=>99
Cc1cccc(NC(=O)CNC(=O)CCc2nc3sc4c(c3c(=O)[nH]2)CCCC4)c1C	7	36	73*	84*	12	21	75*	-15	13*	26	14
SMILES	HKDC1 inh	LMPTP block	Scp1 inh	DNMT1 inh	STEP block	SUMO1-SIM PPI	Scp1 confirm	Scp-1 MG ctr	Scp-1 Tm shift	DNMT1 confirm	DNMT1 interf	others
CCN1CCN(CCC(=O)Nc2ccc(Br)cc2)CC1	-1	-3	5	-3	0	0	.	.	.	.	.
O=C(c1ccco1)N1CCN(C(=O)c2ccc(-c3ccc([N+](=O)[O-])cc3)o2)CC1	7	46	90*	63*	11	74*	8	-19	.	4	3
COc1cccc(=O)c2c(C)n(-c3ccc(C(=O)O)cc3)c(C)c12	3	3	60*	63*	18	24	29	-16	.	3	-3
COCCSc1nc(N)c(NC(=O)c2ccco2)c(=O)[nH]1	3	-1	-3	3	0	1	.	.	.	.	.
O=C(NC1CC1)C1CCN(S(=O)(=O)c2cc([N+](=O)[O-])ccc2Cl)CC1	10	43	76*	90*	0	-11	69*	-11	11*	6	-2
CC1=C(C(=O)N2CCOCC2)CC(CC(=O)NCC2CCCCC2)C(=O)N1Cc1ccccc1 (stereo not drawn)	.	-1	.	7	0	0	.	.	.	.	.
Cc1occc1C(=O)NCc1cccc(CNC(=O)c2ccoc2C)c1	6	7	51*	51*	4	25	73*	-9	5	18	3

Compound activity (PubChem)
